Reference: ChEMBL document CHEMBL1153389, “Identification of novel antibacterial peptides by chemoinformatics and machine learning” (2009)

How the values were obtained:
Format in all cases: functional
Pseudomonas aeruginosa [1] = assay: Antimicrobial activity against Pseudomonas aeruginosa H1030 after overnight incubation by broth microdilution method
In short: (§1)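 Modified broth microdilution in polypropylene 96-well plates with Mueller-Hinton (MH) medium. Bulk-synthesized peptides were serially diluted at 10-fold final strength in 0.01% acetic acid with 0.2% BSA, then added 1:10 to MH. Inoculum came from an overnight culture at a final (2-7) × 10^5 CFU/mL. Plates were incubated overnight at 37 °C. MIC was the lowest concentration with no visible growth.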

Escherichia coli [2] = assay: Antimicrobial activity against extended-spectrum beta-lactamase producing Escherichia coli 63103 after overnight incubation by broth microdilution method
In short: (§2)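 Modified broth microdilution. Peptides are serially diluted in 0.01% acetic acid with 0.2% BSA at 10-fold the final concentration, then added to MH medium in polypropylene plates. Bacteria from an overnight culture are added to a final (2-7) × 10^5 CFU/mL. Plates are incubated overnight at 37 °C. MIC is the lowest concentration with no visible growth.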

Enterococcus faecalis [3] = assay: Antimicrobial activity against vancomycin-resistant Enterococcus faecalis w6190(VanA) isolate after overnight incubation by broth microdilution method; in short: as §1
Enterococcus faecium [4] = assay: Antimicrobial activity against vancomycin-resistant Enterococcus faecium mic80(VanA) isolate after overnight incubation by broth microdilution method; in short: as §1
Pseudomonas aeruginosa [5] = assay: Antimicrobial activity against Pseudomonas aeruginosa LES400 after overnight incubation by broth microdilution method; in short: as §1
Staphylococcus aureus [6] = assay: Antimicrobial activity against methicillin-resistant Staphylococcus aureus C623 after overnight incubation by broth microdilution method; in short: as §1
Enterococcus faecalis [7] = assay: Antimicrobial activity against Enterococcus faecalis ATCC 29212 after overnight incubation by broth microdilution method; in short: as §2
Pseudomonas aeruginosa [8] = assay: Antimicrobial activity against Pseudomonas aeruginosa H1027 after overnight incubation by broth microdilution method; in short: as §2
Pseudomonas aeruginosa [9] = assay: Antimicrobial activity against multidrug-resistant Pseudomonas aeruginosa Brazil 9 isolate after overnight incubation by broth microdilution method; in short: as §1
Pseudomonas aeruginosa [10] = assay: Antimicrobial activity against Pseudomonas aeruginosa H1001 expressing luciferase gene assessed as ratio antimicrobial IC50 for drug to Bac2A peptide by luminescence assay
In short: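 Peptides are made by SPOT synthesis on cellulose, cleaved, and the spots placed in plate wells. Overnight P. aeruginosa H1001 (fliC::luxCDABE) is diluted 1:500 in 100 mM Tris-HCl pH 7.3 with 20 mM glucose and added to the wells. After 30 min, serial dilutions (8 rows) are made. Luminescence is read at 4 h. IC50 is taken from a sigmoid fit and expressed relative to Bac2A run in the same series.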

Escherichia coli [11] = assay: Antimicrobial activity against extended-spectrum beta-lactamase producing Escherichia coli 64771 after overnight incubation by broth microdilution method; in short: as §2
Pseudomonas aeruginosa [12] = assay: Antimicrobial activity against multidrug-resistant Pseudomonas aeruginosa Brazil 198 isolate after overnight incubation by broth microdilution method; in short: as §1
[13] = test system: Stenotrophomonas maltophilia; assay: Antimicrobial activity against Pseudomonas maltophilia ATCC 13637 after overnight incubation by broth microdilution method; in short: as §2
Staphylococcus aureus [14] = assay: Antimicrobial activity against Staphylococcus aureus ATCC 25923 after overnight incubation by broth microdilution method; in short: as §1
Enterobacter cloacae = assay: Antimicrobial activity against class C chromosomal beta lactamase expressing Enterobacter cloacae 218R after overnight incubation by broth microdilution method; in short: as §2
Enterococcus faecium [15] = assay: Antimicrobial activity against vancomycin-resistant Enterococcus faecium t62764(VanB) isolate after overnight incubation by broth microdilution method; in short: as §1
Pseudomonas aeruginosa [16] = assay: Antimicrobial activity against Pseudomonas aeruginosa H103 after overnight incubation by broth microdilution method; in short: as §2
Enterococcus faecalis [17] = assay: Antimicrobial activity against vancomycin-resistant Enterococcus faecalis f43559 (VanB) isolate after overnight incubation by broth microdilution method; in short: as §1
Pseudomonas aeruginosa [18] = assay: Antimicrobial activity against multidrug-resistant Pseudomonas aeruginosa Brazil 213 isolate after overnight incubation by broth microdilution method; in short: as §1
Klebsiella pneumoniae [19] = assay: Antimicrobial activity against extended-spectrum beta-lactamase-resistant Klebsiella pneumoniae 63575 after overnight incubation by broth microdilution method; in short: as §1
Klebsiella pneumoniae [20] = assay: Antimicrobial activity against extended-spectrum beta-lactamase-resistant Klebsiella pneumoniae 61962 after overnight incubation by broth microdilution method; in short: as §1

H-RKRLKWWIY-OH showed an MIC (Pseudomonas aeruginosa [1]) of 50 µM, an MIC (Escherichia coli [2]) of 6.3 µM and an MIC (Enterococcus faecalis [3]) greater than 202 µM. For the same substance, the MIC (Enterococcus faecium [4]) was 13 µM, the MIC (Pseudomonas aeruginosa [5]) was 50 µM and the MIC (Staphylococcus aureus [6]) was 6.3 µM. It also gave an MIC (Enterococcus faecalis [7]) of 50 µM, an MIC (Pseudomonas aeruginosa [8]) of 6.3 µM and an MIC (Pseudomonas aeruginosa [9]) of 50 µM. The “Ratio IC50” value (Pseudomonas aeruginosa [10]) was 0.18, the MIC (Escherichia coli [11]) was 6.3 µM and the MIC (Pseudomonas aeruginosa [12]) was 50 µM. It also gave an MIC [13] of 3.2 µM, an MIC (Staphylococcus aureus [14]) of 6.3 µM and an MIC (Enterobacter cloacae) of 13 µM. The MIC (Enterococcus faecium [15]) was 3.2 µM, the MIC (Pseudomonas aeruginosa [16]) was 25 µM and the MIC (Enterococcus faecalis [17]) was 202 µM. The MIC (Pseudomonas aeruginosa [18]) was 50 µM, the MIC (Klebsiella pneumoniae [19]) was 50 µM and the MIC (Klebsiella pneumoniae [20]) was greater than 202 µM.
Substance H-RKWIWRWFL-OH has an MIC (Pseudomonas aeruginosa [1]) of 3.1 µM, an MIC (Escherichia coli [2]) of 1.5 µM and an MIC (Enterococcus faecalis [3]) of 24 µM. The MIC (Enterococcus faecium [4]) was 3.1 µM, the MIC (Pseudomonas aeruginosa [5]) was 6.1 µM and the MIC (Staphylococcus aureus [6]) was 3.1 µM. For the same substance, the MIC (Enterococcus faecalis [7]) was 6.1 µM, the MIC (Pseudomonas aeruginosa [8]) was 1.5 µM and the MIC (Pseudomonas aeruginosa [9]) was 12 µM. For the same substance, the “Ratio IC50” value (Pseudomonas aeruginosa [10]) was 0.15, the MIC (Escherichia coli [11]) was 1.5 µM and the MIC (Pseudomonas aeruginosa [12]) was 3.1 µM. For the same substance, the MIC [13] was 1.5 µM, the MIC (Staphylococcus aureus [14]) was 3.1 µM and the MIC (Enterobacter cloacae) was 3 µM. For the same substance, the MIC (Enterococcus faecium [15]) was 3.1 µM, the MIC (Pseudomonas aeruginosa [16]) was 6.1 µM and the MIC (Enterococcus faecalis [17]) was 24 µM. The MIC (Pseudomonas aeruginosa [18]) was 6.1 µM, the MIC (Klebsiella pneumoniae [19]) was 3.1 µM and the MIC (Klebsiella pneumoniae [20]) was 3.1 µM.
For H-RRFKFIRWW-OH, the MIC (Pseudomonas aeruginosa [1]) was 49 µM, the MIC (Escherichia coli [2]) was 12 µM and the MIC (Enterococcus faecalis [3]) was 98 µM. For the same substance, the MIC (Enterococcus faecium [4]) was 6.1 µM, the MIC (Pseudomonas aeruginosa [5]) was 12 µM and the MIC (Staphylococcus aureus [6]) was 6.1 µM. The MIC (Enterococcus faecalis [7]) was 12 µM, the MIC (Pseudomonas aeruginosa [8]) was 3.1 µM and the MIC (Pseudomonas aeruginosa [9]) was 24 µM. For the same substance, the “Ratio IC50” value (Pseudomonas aeruginosa [10]) was 0.24, the MIC (Escherichia coli [11]) was 12 µM and the MIC (Pseudomonas aeruginosa [12]) was 49 µM. For the same substance, the MIC [13] was 0.8 µM, the MIC (Staphylococcus aureus [14]) was 6.1 µM and the MIC (Enterobacter cloacae) was 12 µM. The MIC (Enterococcus faecium [15]) was 6.1 µM, the MIC (Pseudomonas aeruginosa [16]) was 6.1 µM and the MIC (Enterococcus faecalis [17]) was 49 µM. The MIC (Pseudomonas aeruginosa [18]) was 49 µM, the MIC (Klebsiella pneumoniae [19]) was 49 µM and the MIC (Klebsiella pneumoniae [20]) was 98 µM.
Work on H-RWRRWKWWL-OH yielded an MIC (Pseudomonas aeruginosa [1]) of 12 µM, an MIC (Escherichia coli [2]) of 5.7 µM and an MIC (Enterococcus faecalis [3]) of 92 µM. The MIC (Enterococcus faecium [4]) was 5.7 µM, the MIC (Pseudomonas aeruginosa [5]) was 5.8 µM and the MIC (Staphylococcus aureus [6]) was 2.9 µM. The MIC (Enterococcus faecalis [7]) was 23 µM, the MIC (Pseudomonas aeruginosa [8]) was 0.3 µM and the MIC (Pseudomonas aeruginosa [9]) was 12 µM. The “Ratio IC50” value (Pseudomonas aeruginosa [10]) was 0.08, the MIC (Escherichia coli [11]) was 2.9 µM and the MIC (Pseudomonas aeruginosa [12]) was 12 µM. The MIC [13] was 0.7 µM, the MIC (Staphylococcus aureus [14]) was 2.9 µM and the MIC (Enterobacter cloacae) was 5.8 µM. For the same substance, the MIC (Enterococcus faecium [15]) was 1.4 µM, the MIC (Pseudomonas aeruginosa [16]) was 2.9 µM and the MIC (Enterococcus faecalis [17]) was 92 µM. For the same substance, the MIC (Pseudomonas aeruginosa [18]) was 23 µM, the MIC (Klebsiella pneumoniae [19]) was 11 µM and the MIC (Klebsiella pneumoniae [20]) was 46 µM.
Work on H-WKKWWKRRW-OH yielded an MIC (Pseudomonas aeruginosa [1]) of 46 µM, an MIC (Escherichia coli [2]) of 23 µM and an MIC (Enterococcus faecalis [3]) greater than 186 µM. The MIC (Enterococcus faecium [4]) was 12 µM, the MIC (Pseudomonas aeruginosa [5]) was 46 µM and the MIC (Staphylococcus aureus [6]) was 2.9 µM. The MIC (Enterococcus faecalis [7]) was 93 µM, the MIC (Pseudomonas aeruginosa [8]) was 5.8 µM and the MIC (Pseudomonas aeruginosa [9]) was 46 µM. The “Ratio IC50” value (Pseudomonas aeruginosa [10]) was 0.19, the MIC (Escherichia coli [11]) was 2.9 µM and the MIC (Pseudomonas aeruginosa [12]) was 46 µM. For the same substance, the MIC [13] was 1.4 µM, the MIC (Staphylococcus aureus [14]) was 1.4 µM and the MIC (Enterobacter cloacae) was 23 µM. For the same substance, the MIC (Enterococcus faecium [15]) was 5.8 µM, the MIC (Pseudomonas aeruginosa [16]) was 23 µM and the MIC (Enterococcus faecalis [17]) was greater than 186 µM. It also gave an MIC (Pseudomonas aeruginosa [18]) of 93 µM, an MIC (Klebsiella pneumoniae [19]) of 46 µM and an MIC (Klebsiella pneumoniae [20]) of 186 µM.
Substance H-WKRWWKKWR-OH has an MIC (Pseudomonas aeruginosa [1]) of 46 µM, an MIC (Escherichia coli [2]) of 23 µM and an MIC (Enterococcus faecalis [3]) greater than 186 µM. It also gave an MIC (Enterococcus faecium [4]) of 23 µM, an MIC (Pseudomonas aeruginosa [5]) of 23 µM and an MIC (Staphylococcus aureus [6]) of 5.8 µM. It also gave an MIC (Enterococcus faecalis [7]) of 93 µM, an MIC (Pseudomonas aeruginosa [8]) of 5.8 µM and an MIC (Pseudomonas aeruginosa [9]) of 46 µM. The “Ratio IC50” value (Pseudomonas aeruginosa [10]) was 0.2, the MIC (Escherichia coli [11]) was 2.9 µM and the MIC (Pseudomonas aeruginosa [12]) was 46 µM. For the same substance, the MIC [13] was 1.4 µM, the MIC (Staphylococcus aureus [14]) was 5.8 µM and the MIC (Enterobacter cloacae) was 93 µM. For the same substance, the MIC (Enterococcus faecium [15]) was 5.8 µM, the MIC (Pseudomonas aeruginosa [16]) was 23 µM and the MIC (Enterococcus faecalis [17]) was greater than 186 µM. The MIC (Pseudomonas aeruginosa [18]) was 93 µM, the MIC (Klebsiella pneumoniae [19]) was 46 µM and the MIC (Klebsiella pneumoniae [20]) was 186 µM.
H-WRWWKIWKR-OH showed an MIC (Pseudomonas aeruginosa [1]) of 47 µM, an MIC (Escherichia coli [2]) of 5.9 µM and an MIC (Enterococcus faecalis [3]) of 94 µM. The MIC (Enterococcus faecium [4]) was 5.9 µM, the MIC (Pseudomonas aeruginosa [5]) was 12 µM and the MIC (Staphylococcus aureus [6]) was 3 µM. For the same substance, the MIC (Enterococcus faecalis [7]) was 24 µM, the MIC (Pseudomonas aeruginosa [8]) was 1.5 µM and the MIC (Pseudomonas aeruginosa [9]) was 24 µM. The “Ratio IC50” value (Pseudomonas aeruginosa [10]) was 0.14, the MIC (Escherichia coli [11]) was 5.9 µM and the MIC (Pseudomonas aeruginosa [12]) was 24 µM. The MIC [13] was 0.8 µM, the MIC (Staphylococcus aureus [14]) was 3 µM and the MIC (Enterobacter cloacae) was 12 µM. For the same substance, the MIC (Enterococcus faecium [15]) was 1.5 µM, the MIC (Pseudomonas aeruginosa [16]) was 5.9 µM and the MIC (Enterococcus faecalis [17]) was 94 µM. The MIC (Pseudomonas aeruginosa [18]) was 47 µM, the MIC (Klebsiella pneumoniae [19]) was 24 µM and the MIC (Klebsiella pneumoniae [20]) was 94 µM.
